# Measurements published in ChEMBL document CHEMBL1135415, “Rational design and evaluation of new lead compound structures for selective betaARK1 inhibitors” (J Med Chem, 2002).
# Activity calls are given as the source filed them. The calls are words filed in the database; no cut-off is given here.
# Experiments:
# [1] = biological target: T1, Beta-adrenergic receptor kinase 1 (Homo sapiens) (UniProt P25098); experiment: Inhibition of Beta-adrenergic receptor kinase 1 at 1 mM
# T1 sequence (whole entry): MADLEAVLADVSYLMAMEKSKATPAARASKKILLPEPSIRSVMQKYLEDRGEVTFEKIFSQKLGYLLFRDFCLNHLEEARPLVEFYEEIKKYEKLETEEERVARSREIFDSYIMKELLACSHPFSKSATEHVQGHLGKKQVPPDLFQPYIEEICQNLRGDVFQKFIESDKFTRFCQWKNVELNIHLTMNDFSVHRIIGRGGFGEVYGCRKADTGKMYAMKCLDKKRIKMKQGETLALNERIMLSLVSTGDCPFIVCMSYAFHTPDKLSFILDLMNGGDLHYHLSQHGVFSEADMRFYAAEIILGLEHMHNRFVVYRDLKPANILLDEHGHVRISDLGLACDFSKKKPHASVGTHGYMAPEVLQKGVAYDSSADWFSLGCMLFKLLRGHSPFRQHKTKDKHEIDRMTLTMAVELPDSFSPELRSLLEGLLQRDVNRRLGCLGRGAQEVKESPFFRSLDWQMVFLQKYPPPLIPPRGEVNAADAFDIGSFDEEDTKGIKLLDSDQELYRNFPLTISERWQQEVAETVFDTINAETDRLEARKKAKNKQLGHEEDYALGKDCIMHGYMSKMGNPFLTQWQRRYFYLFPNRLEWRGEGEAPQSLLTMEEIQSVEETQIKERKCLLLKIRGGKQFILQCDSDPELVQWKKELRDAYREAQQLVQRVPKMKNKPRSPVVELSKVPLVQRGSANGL
# Procedure, shortened: (§1)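 Radiometric assay of βARK1 phosphorylating the intracellular C-terminal domain of human β2-adrenergic receptor (6.7 μM) with 10 mM [γ-32P]ATP (18.5 kBq). Stopped on ice water, then gel electrophoresis and imaging-plate readout of radioactivity. Inhibition % taken against control and background.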
# [2] = biological target: cAMP-dependent protein kinase (PKA) (Homo sapiens) (UniProt P22694+P17612+P22612); experiment: Inhibition of Protein kinase A (PKA) at 1 mM; type: functional
# Procedure, shortened: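 Colorimetric kit assay of PKA (final 87 units/μL) with dye-linked kemptide substrate (LRRASLG). Incubated 30 min at 30 °C. Phosphorylated substrate captured on affinity membrane, eluted, read at OD 570 nm. PKI5-24 was the positive control.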
# [3] = biological target: T2, Beta-adrenergic receptor kinase 1 (Homo sapiens, UniProt P25098); experiment: Inhibition of Beta-adrenergic receptor kinase 1; procedure, shortened: as §1
# T2 sequence (P25098 whole entry): T1 sequence (whole entry)
# [4] = biological target: T1, Beta-adrenergic receptor kinase 1 (Homo sapiens); experiment: Inhibition of Beta-adrenergic receptor kinase 1 at 1 mM (Inactive); procedure, shortened: as §1
compound,measurement,setting,value
COC(=O)c1sccc1Oc1ccc(C(F)(F)F)cc1NC=C(C#N)C#N,inhibition,[1],28.8%
CCC(=O)n1nc2c(c1C(C)(C)C)C(=O)c1ccccc1-2,inhibition,[2],-2.2%
same,IC50,[3],563 µM
same,inhibition,[1],52.7%
CCCCCCCCCCCCCCCCN(C)c1ccc(S(C)(=O)=O)cc1N,inhibition,[4],inactive
CC(=O)CC(=O)Nc1cc(C(C)(C)C)sc1C(N)=O,inhibition,[1],37.3%
NC(=O)c1ncn([C@@H]2O[C@@H](CO)[C@H](O)[C@@H]2O)n1,inhibition,[1],0%
CC(C)Sc1nc2sccn2c1/C=N/OCc1c(Cl)cccc1Cl,inhibition,[4],inactive
O=C(Nc1ccc(F)c([N+](=O)[O-])c1)Nc1cccc2c(O)cccc12,inhibition,[4],inactive
O=C1C(O)=C(O)O[C@@H]1C1COC2(CCCCC2)O1 (stereo not given in full),inhibition,[1],0%
Nc1nc(O)c2ncn([C@H]3O[C@@H]4COP(=O)(O)O[C@H]4[C@H]3O)c2n1,inhibition,[1],24.2%
O=C1C(O)=C(O)O[C@H]1C1COC2(CCCCC2)O1 (stereo not given in full),inhibition,[1],20.4%
O=C(NCc1ccco1)c1ccc([N+](=O)[O-])o1,inhibition,[1],37.7%
O=[N+]([O-])c1ccccc1/N=C/c1ccc2c(c1)OCO2,inhibition,[4],inactive
Oc1nnc(Cc2ccc(-c3ccccc3Cl)o2)c2ccccc12,inhibition,[1],67.3%
COC(=O)c1ccc(/C=C/c2ccc([N+](=O)[O-])o2)o1,inhibition,[2],1.8%
same,IC50,[3],126 µM
same,inhibition,[1],88.4%
CC(C)COC(=O)CSc1nc2c(c(=O)[nH]c(=O)n2C)n1C,inhibition,[1],0%
CCOC(=O)c1cnc2c(C(F)(F)F)cccc2c1O,inhibition,[1],20.1%
C/C(CCS(=O)(=O)c1ccccc1)=N\OC/C=C/Cl,inhibition,[4],inactive
COc1ccc(/C=N/c2ccc(O)cc2)cc1,inhibition,[4],inactive
Cc1csc(-c2nc(-c3ccc(Cl)cc3)no2)c1Cl,inhibition,[4],inactive
Clc1ccc(-c2csc(Nc3ccccc3)n2)cc1,inhibition,[4],inactive
Cc1ccc(Cl)cc1NCN1C(=O)CNC1=S,inhibition,[1],26.5%
